Columns and labels:
LNCaP cells [1] = assay: Cytotoxicity assay; assay type: cell-based; settings: read-out: IC50 in LNCaP cells; LNCaP (PTEN-null), 72 hours, MTT assay
DU145 cells = assay: Cytotoxicity assay; assay type: cell-based; settings: read-out: IC50 in DU145 cells; DU145 (PTEN-wild), 72 hours, MTT assay
In short: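 DU145 cells were seeded at 3×10³ cells/well, a lower density than LNCaP owing to fast growth. After 24 h, test compound was added and cells were incubated 72 h at 37°C. Relative cell number was measured by MTT. IC50 was obtained by fitting a concentration-response curve.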

PI3Kβ = settings: selectivity; cited from earlier work
LNCaP cells [2] = assay: Androgen induced proliferation assay; assay type: cell-based; settings: R1881-containing serum-free medium, 3 days, compared with TGX-221
In short: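 LNCaP cells were seeded 12 h before assay. Medium was switched to serum-free medium containing 1 nM R1881 (synthetic androgen), then test compound was added. After 72 h incubation, proliferation was read by Alamar Blue assay. Mean ± SD, n=3.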

[3] = tested on: androgen response element (ARE-LUC) reporter in LNCaP cells; assay: Androgen induced gene expression assay; assay type: cell-based; settings: R1881 1.0 nM, 24 hours, compared with TGX-221
In short: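 LNCaP cells in 6-well plates were transfected the next day with 1.0 μg ARE-LUC plasmid using Lipofectamine. After 24 h, medium was changed to RPMI-1640 with 2% FBS and 1.0 nM R1881, test compound was added, and cells were incubated 24 h. Cells were PBS-washed and lysed, and luciferase activity was normalised to BCA total protein. Mean ± SD, n=3.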

LNCaP cells [4] = assay: Cellular uptake study; assay type: cell-based; settings: 0.5 μM, 1 hour incubation
LNCaP cells [5] = assay: In vitro competitive receptor binding assay; assay type: cell-based; settings: pre-incubation with Ac-KCCYSL 1 hour, then KCC-TGX 30 minutes
In short: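 LNCaP cells were plated at 2×10⁴ cells/well for 12 h and PBS-washed. They were pre-incubated 1 h at 37°C with the HER2-targeting peptide at the indicated concentrations, then exposed to test conjugate for 30 min. Cells were washed, freeze-thaw lysed, NaOH-hydrolysed 1 h to release parent drug, and extracted with ethyl acetate using an internal standard. Drug was quantified by LC-MS/MS and normalised to BCA protein. n=3.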

LNCaP cells [6] = assay: Immunostaining of LNCaP cells with biotinylated peptides; assay type: binding
In short: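 LNCaP cells were fixed in ice-cold acetone/methanol (1/1) for 10 min and blocked with 1% BSA for 1 h. Biotinylated peptide was applied for 1 h in TBST (0.1% Tween-20, 0.1 M Tris-Cl, pH 7.4). After washing, streptavidin-FITC was added for 20 min and nuclei were counterstained. Cells were imaged by fluorescence microscopy at 200x.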

For `Cc1cc(C(C)Nc2ccccc2)c2nc(N3CCOCC3)cc(=O)n2c1` (stereo not shown) [TGX-221], the IC50 (LNCaP cells [1]) is listed as 1070 nM, the IC50 (DU145 cells) is listed as > 100000 nM and the “inhibition effect on PI3Kβ over PI3Kα” value (PI3Kβ) is listed as “about 1000 fold”. The “inhibition effect on PI3Kβ over PI3Kγ” value (PI3Kβ) was “about 1000 fold” and the “inhibition effect on PI3Kβ over PI3Kδ” value (PI3Kβ) was ~20 fold.
For `Cc1cc(C(C)N(CCO)c2ccccc2)c2nc(N3CCOCC3)cc(=O)n2c1` (stereo not shown) [TGX-D1], the IC50 (LNCaP cells [1]) was 2670 nM, the IC50 (DU145 cells) was > 100000 nM and the “inhibition of androgen-induced cell proliferation” value (LNCaP cells [2]) was “comparable effects”. For the same molecule, the “inhibition of androgen-induced gene expression” value [3] was “comparable effects” and the “cellular uptake in LNCaP cells” value (LNCaP cells [4]) was “low uptake”.
For Ac-KCCYSL, the “uptake by LNCaP cells after pre-incubation with the HER2-specific ligand” value (LNCaP cells [5]) was “significantly inhibited”.
In the case of DPRATPGSK, the “fluorescence on LNCaP cells (streptavidin-FITC staining)” value (LNCaP cells [6]; control peptide, concentration increased to 100 μM (data not shown)) is reported as “No significant fluorescence”.
For KCCYSL, the “binding on LNCaP cells (streptavidin-FITC staining)” value (LNCaP cells [6]; C-terminus biotinylated peptide, 10 μM) was “high-affinity binding”.

Source: paper PMC3163154 (Molecular pharmaceutics, 2011)
